Results on two molecules are retold here after ChEMBL document CHEMBL4433221, “Novel Sustainable-by-Design HDAC Inhibitors for the Treatment of Alzheimer's Disease” (ACS Med Chem Lett, 2019).

One experiment deals with Histone deacetylase 1 (Homo sapiens, UniProt Q13547). Nature of the experiment: Inhibition of human recombinant HDAC1 using ZMAL (Z-(Ac)Lys-AMC fluorogenic substrate incubated for 90 mins by fluorescence method.
Experiment [1] has as its target T1, Protein deacetylase HDAC6 (Homo sapiens, UniProt Q9UBN7).
T1 sequence (Q9UBN7 whole entry): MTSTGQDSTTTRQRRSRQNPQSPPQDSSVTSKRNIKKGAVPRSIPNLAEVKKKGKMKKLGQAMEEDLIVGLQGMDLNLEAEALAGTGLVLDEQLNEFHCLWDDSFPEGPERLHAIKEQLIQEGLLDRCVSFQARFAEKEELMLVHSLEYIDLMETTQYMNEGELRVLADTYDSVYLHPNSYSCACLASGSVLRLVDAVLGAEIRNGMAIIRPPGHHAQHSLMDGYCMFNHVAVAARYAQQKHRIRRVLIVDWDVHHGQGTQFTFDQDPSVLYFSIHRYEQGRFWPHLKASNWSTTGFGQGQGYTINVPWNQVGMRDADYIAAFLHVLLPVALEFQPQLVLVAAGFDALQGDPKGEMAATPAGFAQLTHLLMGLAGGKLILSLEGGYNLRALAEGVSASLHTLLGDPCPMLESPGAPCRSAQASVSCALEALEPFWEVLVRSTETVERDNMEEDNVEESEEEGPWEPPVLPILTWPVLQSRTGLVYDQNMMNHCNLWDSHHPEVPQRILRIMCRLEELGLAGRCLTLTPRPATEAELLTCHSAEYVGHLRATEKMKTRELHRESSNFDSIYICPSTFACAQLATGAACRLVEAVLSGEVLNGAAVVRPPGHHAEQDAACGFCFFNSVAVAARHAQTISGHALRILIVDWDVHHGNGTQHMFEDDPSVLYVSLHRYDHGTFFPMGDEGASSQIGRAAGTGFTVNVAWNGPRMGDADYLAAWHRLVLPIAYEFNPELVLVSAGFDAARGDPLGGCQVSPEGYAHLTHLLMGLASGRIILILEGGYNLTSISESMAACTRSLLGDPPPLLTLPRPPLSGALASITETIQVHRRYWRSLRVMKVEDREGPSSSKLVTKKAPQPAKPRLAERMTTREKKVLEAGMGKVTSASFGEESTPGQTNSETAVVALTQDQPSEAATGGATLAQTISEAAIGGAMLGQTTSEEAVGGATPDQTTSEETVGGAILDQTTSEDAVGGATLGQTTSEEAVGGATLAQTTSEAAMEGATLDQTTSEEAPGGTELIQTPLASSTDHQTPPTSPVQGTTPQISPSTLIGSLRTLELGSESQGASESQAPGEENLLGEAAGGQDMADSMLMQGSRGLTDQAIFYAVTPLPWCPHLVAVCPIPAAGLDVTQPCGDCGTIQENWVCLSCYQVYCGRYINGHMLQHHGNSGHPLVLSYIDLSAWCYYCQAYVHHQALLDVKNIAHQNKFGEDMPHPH
Nature of the experiment: Inhibition of human recombinant HDAC6 using ZMAL (Z-(Ac)Lys-AMC fluorogenic substrate incubated for 90 mins by fluorescence method.

Experiment [2] has as its target Histone deacetylase 4 (Homo sapiens) (UniProt P56524). Nature of the experiment: Inhibition of human recombinant HDAC4 using fluorogenic trifluoroacetyl lysine as substrate at 10 uM by fluorescence method. The gist of the method: (§1)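 Selectivity profile across HDAC isoforms 1–11 at a single concentration of 10 μM, run in duplicate.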
The target in experiment [3] is T2, Polyamine deacetylase HDAC10 (Homo sapiens) (UniProt Q969S8).
T2 sequence (whole entry): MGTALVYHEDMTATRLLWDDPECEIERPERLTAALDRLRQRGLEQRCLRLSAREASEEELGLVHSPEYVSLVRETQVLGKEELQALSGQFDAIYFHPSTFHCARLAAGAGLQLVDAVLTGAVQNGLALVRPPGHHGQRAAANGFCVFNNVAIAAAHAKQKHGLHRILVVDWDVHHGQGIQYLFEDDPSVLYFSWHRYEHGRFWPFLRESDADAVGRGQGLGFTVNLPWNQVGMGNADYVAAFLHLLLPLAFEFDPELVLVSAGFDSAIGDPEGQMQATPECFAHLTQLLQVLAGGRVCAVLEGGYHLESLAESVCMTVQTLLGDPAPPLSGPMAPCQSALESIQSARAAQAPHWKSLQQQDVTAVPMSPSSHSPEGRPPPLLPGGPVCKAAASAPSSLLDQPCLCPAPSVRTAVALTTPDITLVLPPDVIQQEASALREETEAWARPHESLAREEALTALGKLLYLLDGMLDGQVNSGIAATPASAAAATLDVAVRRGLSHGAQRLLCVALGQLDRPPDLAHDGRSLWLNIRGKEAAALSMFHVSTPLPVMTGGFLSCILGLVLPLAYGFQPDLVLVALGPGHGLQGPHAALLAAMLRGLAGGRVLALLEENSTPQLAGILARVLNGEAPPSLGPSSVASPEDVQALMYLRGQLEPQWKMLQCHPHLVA
Description: Inhibition of human recombinant HDAC10 using fluorogenic peptide p53 residues 379-382 (RHKK(Ac)AMC) as residues at 10 uM by fluorescence method. Put shortly:
as §1

The next experiment relates to N9. Nature of the experiment: Immunomodulatory activity in mouse N9 cells assessed as reduction in LPS-induced iNOS expression at 5 to 25 uM incubated for 24 hrs by Western blot analysis. In kind it is functional, cell-based. The gist of the method:
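N9 mouse microglial cells stimulated with LPS (100 ng/mL) and treated at 5 and 25 μM. iNOS and MRC1 levels were read by Western blot with GAPDH as loading control. Densitometry is expressed as percentage of LPS-only cells, as mean ± SE of three independent experiments.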

Activity calls are given as the source filed them. The rule behind the calls is not given here.

Sequence of Histone deacetylase 4 (Homo sapiens) (P56524 whole entry, canonical isoform): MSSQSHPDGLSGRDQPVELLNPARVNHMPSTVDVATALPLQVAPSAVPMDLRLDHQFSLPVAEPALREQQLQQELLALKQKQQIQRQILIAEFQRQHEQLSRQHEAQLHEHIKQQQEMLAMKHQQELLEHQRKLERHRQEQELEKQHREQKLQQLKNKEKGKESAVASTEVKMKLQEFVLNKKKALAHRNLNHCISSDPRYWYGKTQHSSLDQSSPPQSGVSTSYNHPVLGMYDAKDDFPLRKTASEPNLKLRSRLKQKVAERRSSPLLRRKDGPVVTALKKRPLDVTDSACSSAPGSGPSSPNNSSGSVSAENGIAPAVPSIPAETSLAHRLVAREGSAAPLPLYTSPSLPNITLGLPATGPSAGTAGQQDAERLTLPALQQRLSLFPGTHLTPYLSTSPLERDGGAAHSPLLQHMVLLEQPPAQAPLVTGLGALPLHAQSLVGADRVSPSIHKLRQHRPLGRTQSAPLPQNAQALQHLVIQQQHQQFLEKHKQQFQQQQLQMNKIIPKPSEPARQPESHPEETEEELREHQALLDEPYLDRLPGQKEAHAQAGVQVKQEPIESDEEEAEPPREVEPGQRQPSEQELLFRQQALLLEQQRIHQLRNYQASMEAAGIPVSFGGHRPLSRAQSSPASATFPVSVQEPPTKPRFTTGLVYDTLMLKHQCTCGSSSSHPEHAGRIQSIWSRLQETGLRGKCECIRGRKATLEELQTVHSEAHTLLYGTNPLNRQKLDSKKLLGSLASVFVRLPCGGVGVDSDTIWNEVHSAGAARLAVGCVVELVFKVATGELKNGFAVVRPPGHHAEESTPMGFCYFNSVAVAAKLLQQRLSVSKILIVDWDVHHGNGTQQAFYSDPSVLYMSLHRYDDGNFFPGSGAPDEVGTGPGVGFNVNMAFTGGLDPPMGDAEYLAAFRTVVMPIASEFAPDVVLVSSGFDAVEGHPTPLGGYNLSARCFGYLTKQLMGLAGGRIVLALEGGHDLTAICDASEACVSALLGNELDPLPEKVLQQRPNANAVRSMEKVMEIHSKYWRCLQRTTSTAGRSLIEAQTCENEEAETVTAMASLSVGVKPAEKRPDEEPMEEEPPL
Sequence of Histone deacetylase 1 (Q13547 whole entry): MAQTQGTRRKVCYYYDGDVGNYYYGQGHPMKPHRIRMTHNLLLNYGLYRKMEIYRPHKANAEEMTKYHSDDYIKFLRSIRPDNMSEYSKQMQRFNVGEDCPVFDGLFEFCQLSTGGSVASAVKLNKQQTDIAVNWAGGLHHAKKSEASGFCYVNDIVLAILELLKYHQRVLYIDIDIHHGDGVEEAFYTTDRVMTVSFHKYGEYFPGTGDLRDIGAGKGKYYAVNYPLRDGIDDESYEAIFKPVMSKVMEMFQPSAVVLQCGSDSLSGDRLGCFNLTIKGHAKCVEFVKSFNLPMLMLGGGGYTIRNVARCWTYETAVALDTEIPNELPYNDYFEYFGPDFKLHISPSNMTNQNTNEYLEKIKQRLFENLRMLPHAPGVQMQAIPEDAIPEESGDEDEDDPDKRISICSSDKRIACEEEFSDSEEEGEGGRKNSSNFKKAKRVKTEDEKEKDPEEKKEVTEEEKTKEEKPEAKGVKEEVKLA

As to `COC(=O)c1c(CCCCCCCC(=O)NO)cccc1OC`, the IC50 at Histone deacetylase 1 is 775 nM; in experiment [1] it was 215 nM. Further, the inhibition result in experiment [2] and in experiment [3] was “inactive” each time. In addition, the result in the experiment with N9 was Active.
For `COc1cccc(CCCCCCCC(=O)NO)c1`, the IC50 on Histone deacetylase 1 was 316 nM; in experiment [1], 190 nM. Also, the inhibition entry in experiment [2] and in experiment [3] was “inactive” throughout. In the experiment on N9, the result was Active.
